Measurements as given in ChEMBL document CHEMBL2203163, “Bromine- and chlorine-containing aeruginosins from Microcystis aeruginosa bloom material collected in Kibbutz Geva, Israel” (J Nat Prod, 2012).

Key:
[1] = Inhibition of thrombin
In short: (§1)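 Protease-inhibition assay read on a microplate (ELISA-type) reader. Activity is reported as IC50.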

[2] = Inhibition of trypsin; in short: as §1

SMILES | IC50 [1] [µM] | IC50 [2] [µM]
CC(C)C[C@@H](NC(=O)[C@H](O)Cc1cc(Cl)c(O)c(Cl)c1)C(=O)N1[C@H](C(=O)NCCCCNC(=N)N)C[C@@H]2CC[C@@H](O)C[C@@H]21 | > 45.5 | 8.5
CC[C@H](C)[C@@H](NC(=O)[C@H](O)Cc1cc(Br)c(O)c(Br)c1)C(=O)N1[C@H](C(=O)NCCCCNC(=N)N)C[C@@H]2CC[C@@H](OS(=O)(=O)O)C[C@@H]21 (relative stereo) | > 45.5 | 18.2
CC[C@H](C)[C@@H](NC(=O)[C@H](O)Cc1cc(Br)c(O)c(Br)c1)C(=O)N1[C@H](C(=O)NCCCCNC(=N)N)C[C@@H]2CC[C@@H](O)C[C@@H]21 (relative stereo) | 12.9 | 2.3
CC[C@H](C)[C@@H](NC(=O)[C@H](O)Cc1cc(Cl)c(O)c(Br)c1)C(=O)N1[C@H](C(=O)NCCCCNC(=N)N)C[C@@H]2CC[C@@H](OS(=O)(=O)O)C[C@@H]21 (relative stereo) | > 45.5 | 12.2
CC[C@H](C)[C@@H](NC(=O)[C@H](O)Cc1cc(Cl)c(O)c(Br)c1)C(=O)N1[C@H](C(=O)NCCCCNC(=N)N)C[C@@H]2CC[C@@H](O)C[C@@H]21 (relative stereo) | 12.8 | 3.2
